From ChEMBL document CHEMBL2146426, “Antitubercular nitrofuran isoxazolines with improved pharmacokinetic properties” (Bioorg Med Chem, 2012)
In brackets after ≈: the same amount, converted by molar mass.

Assays:
[1] = Half life in Sprague-Dawley rat at 10 mg/kg, iv; format: ADME, organism-based; set-up: dose 10 mg/kg, route intravenous; conditions: in vivo
Procedure, shortened: (§1)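 Rats, n=5, given 10 mg/kg IV via femoral vein catheter. Vehicle was 2% ethanol/saline or 30% DMSO/30% propylene glycol/20% PEG 3000/20% saline, depending on compound. Plasma sampled 0–48 h and urine collected in intervals to 48 h; both assayed by LC-MS/MS after acetonitrile precipitation. Non-compartmental analysis: CL = dose/AUC0-∞; fe = cumulative unchanged urinary amount/dose.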

Vero = experiment: Cytotoxicity against african green monkey Vero cells after 72 hrs by MTT assay; format: cell-based; conditions: Chlorocebus sabaeus
Procedure, shortened: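 Vero cells in DMEM with 10% FBS, seeded at ~10% confluency and left to adhere overnight. Two-fold serial dilutions applied for 72 h at 37°C, 5% CO2. MTT read-out at 570 nm after overnight solubilization.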

[2] = Drug excretion in Sprague-Dawley rat urine at 10 mg/kg, iv; format: ADME, organism-based; set-up: dose 10 mg/kg, route intravenous; conditions: read-out: Drug excretion; procedure, shortened: as §1
Enterococcus faecalis = experiment: Antibacterial activity against Enterococcus faecalis ATCC 3186 after overnight incubation by microbroth dilution technique; format: functional
Procedure, shortened: (§2)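 Two-fold serial broth dilutions per CLSI; inoculum about 10^5 CFU/mL; top final drug concentration 200 µg/mL; incubated aerobically overnight at 37°C. MIC read visually as the lowest concentration with no visible growth.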

[3] = AUC (0 to infinity) in Sprague-Dawley rat at 10 mg/kg, iv; format: ADME, organism-based; set-up: time infinity, dose 10 mg/kg, route intravenous; conditions: plasma; procedure, shortened: as §1
Bacillus subtilis = experiment: Antibacterial activity against Bacillus subtilis ATCC 23857 after overnight incubation by microbroth dilution technique; format: functional
Procedure, shortened: (§3)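 Non-mycobacterial strains: two-fold serial dilutions in broth by CLSI microbroth dilution. Inoculum about 10^5 cfu/mL; top final drug concentration 200 µg/mL. Aerobic incubation at 37°C overnight. MIC read visually as the lowest concentration with no visible growth.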

[4] = Plasma protein binding in mouse at 10 uM after 4 hrs by LC/MS analysis; format: ADME, cell-free; conditions: read-out: PPB (converted)
Procedure, shortened: (§4)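 Compound at 10 µM (0.1% DMSO) in mouse or human plasma. Rapid equilibrium dialysis (MWCO 8K) against DPBS pH 7.4, 4 h at 37°C with orbital shaking. Both chambers matrix-matched, precipitated with acetonitrile containing warfarin internal standard, quantified by LC–MS. %Free = buffer/plasma × 100; %Bound = 100 − %Free.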

[5] = Volume of distribution in Sprague-Dawley rat at 10 mg/kg, iv; format: ADME, organism-based; set-up: dose 10 mg/kg, route intravenous; conditions: in vivo; procedure, shortened: as §1
Streptococcus pneumoniae = experiment: Antibacterial activity against Streptococcus pneumoniae DAW27 after overnight incubation by microbroth dilution technique; format: functional; procedure, shortened: as §2
Bacillus anthracis = experiment: Antibacterial activity against Bacillus anthracis Sterne 34F2 after overnight incubation by microbroth dilution technique; format: functional; procedure, shortened: as §3
[6] = Clearance in Sprague-Dawley rat at 10 mg/kg, iv; format: ADME, organism-based; set-up: dose 10 mg/kg, route intravenous; conditions: in vivo; procedure, shortened: as §1
Escherichia coli = experiment: Antibacterial activity against Escherichia coli K12 after overnight incubation by microbroth dilution technique; format: functional; conditions: K-12; procedure, shortened: as §3
Staphylococcus aureus = experiment: Antibacterial activity against Staphylococcus aureus ATCC 29213 after overnight incubation by microbroth dilution technique; format: functional; procedure, shortened: as §2
[7] = Plasma protein binding in human at 10 uM after 4 hrs by LC/MS analysis; format: ADME, cell-free; conditions: read-out: PPB (converted); procedure, shortened: as §4
Rattus norvegicus [8] = experiment: Oral bioavailability in Sprague-Dawley rat at 100 mg/kg; format: ADME, organism-based; conditions: in vivo
Procedure, shortened: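 Fasted rats, n=5, dosed 100 mg/kg by oral gavage. Vehicle was 2% methanol, 60:40 PEG 3000/water or 10% vitamin E TPGS, depending on compound. Plasma sampled to 48 h and assayed by LC-MS/MS. F = (AUCoral×DoseIV)/(AUCIV×Doseoral), referenced to 10 mg/kg IV.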

[9] = Cmax in Sprague-Dawley rat at 10 mg/kg, iv; format: ADME, organism-based; set-up: dose 10 mg/kg, route intravenous; conditions: in vivo; procedure, shortened: as §1
Streptococcus pyogenes = experiment: Antibacterial activity against Streptococcus pyogenes ATCC 700294 after overnight incubation by microbroth dilution technique; format: functional; procedure, shortened: as §2
Rattus norvegicus [10] = experiment: Toxicity in Sprague-Dawley rat assessed as mortality at 100 mg/kg, po; format: organism-based; set-up: dose 100 mg/kg, route oral; conditions: in vivo
Procedure, shortened: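 Observed during rat oral pharmacokinetic study (n=5). Overnight-fasted animals, water ad libitum, received 100 mg/kg by oral gavage. Vehicle was compound-dependent: 2% methanol (sonicated), 60:40 PEG 3000/water, or 10% vitamin E TPGS. Animals followed with sampling to 48 h.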

Rattus norvegicus [11] = experiment: Toxicity in Sprague-Dawley rat assessed as mortality at 10 mg/kg, iv; format: organism-based; set-up: dose 10 mg/kg, route intravenous; conditions: in vivo
Procedure, shortened: (§5)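 Observed during rat IV pharmacokinetic study (n=5). Single 10 mg/kg dose via femoral vein catheter, flushed with heparinized locking solution. Vehicle was 2% ethanol/saline or 30% DMSO/30% propylene glycol/20% PEG 3000/20% saline. Animals followed with serial blood sampling to 48 h.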

[12] = Apparent permeability of the compound from apical to basal side of human Caco2 cells at 50 umol/L after 2 hrs by UPLC/MS analysis; format: ADME, cell-based; conditions: Caco-2
Procedure, shortened: (§6)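 Caco-2 monolayers grown 7 days on Transwell inserts, washed with HBSS/HEPES pH 7.4. Compound at 50 µmol/L added apically or basolaterally, then 2 h at 37°C. Receiver side sampled and quantified by UPLC/MS. Papp = (dQ/dt)/(A×C0), triplicates.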

Rattus norvegicus [13] = experiment: Toxicity in Sprague-Dawley rat assessed as seizures at 10 mg/kg, iv; format: organism-based; set-up: dose 10 mg/kg, route intravenous; conditions: in vivo; procedure, shortened: as §5
[14] = Efflux ratio of apparent permeability from basal to apical side to apical to basal side of human Caco2 cells; conditions: Caco-2
[15] = Half life in human liver microsomes; format: ADME, Microsome
[16] = Solubility of the compound at pH 7.4 after 18 hrs by UV spectrometry; format: physicochemical; conditions: buffer, pH 7.4, 18 h
Procedure, shortened: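 10 mM DMSO stocks diluted 100-fold in system solution buffer pH 7.4 and held 18 h at room temperature. Filtered, diluted 1:1 with isopropanol and measured by UV (230–500 nm). Compared against a 600-fold diluted reference in buffer/isopropanol. Triplicates.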

[17] = Apparent permeability of the compound from basal to apical side of human Caco2 cells at 50 umol/L after 2 hrs by UPLC/MS analysis; format: ADME, cell-based; conditions: Caco-2; procedure, shortened: as §6
[18] = test system: Mycobacterium tuberculosis; experiment: Antitubercular activity against Mycobacterium tuberculosis after 7 to 14 days by microbroth dilution technique; format: functional
Procedure, shortened: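 M. tuberculosis: CLSI microbroth dilution using two-fold serial drug dilutions in broth. Inoculum about 10^6 CFU/mL; top final concentration 200 µg/mL. Incubated aerobically at 37°C for 7 or 14 days. MIC taken as the lowest concentration preventing visible growth by eye.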

[19] = Half life in mouse liver microsomes; format: ADME, Microsome
Procedure, shortened: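 Mouse liver microsomes at 0.6381 mg/mL protein in 0.1 M potassium phosphate pH 7.4 with EDTA. Reaction started with NADPH regenerating system at 37°C; six time points including 0, triplicate wells. Quenched in cold acetonitrile with warfarin internal standard, analysed by LC–MS. Half-life from a first-order least-squares fit.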

[20] = Cmax in rat at 10 mg/kg, iv; format: ADME, organism-based; set-up: dose 10 mg/kg, route intravenous; conditions: in vivo
Procedure, shortened: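 Rats (n=5) given 10 mg/kg IV via femoral vein catheter. Vehicle was 2% ethanol/saline or 30% DMSO/30% propylene glycol/20% PEG 3000/20% saline, depending on compound. Serial plasma sampled 0–48 h and assayed by LC-MS/MS after acetonitrile precipitation. Cmax read by visual inspection of the concentration–time curve.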

[21] = Volume of distribution in rat; format: ADME, organism-based; conditions: in vivo
Procedure, shortened: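 Plasma concentration–time data from rats (n=5) after IV 10 mg/kg or oral 100 mg/kg. Samples taken 0.25–48 h and measured by LC-MS/MS. Non-compartmental analysis; Vd calculated as AUMC0-∞ × dose divided by the square of AUC0-∞.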

[22] = Drug excretion in rat urine; format: ADME; conditions: read-out: Drug excretion
[23] = AUC (0 to infinity) in rat at 10 mg/kg, iv; format: ADME, organism-based; set-up: time infinity, dose 10 mg/kg, route intravenous; conditions: plasma; procedure, shortened: as §1
Rattus norvegicus [24] = species: Rattus norvegicus; experiment: Clearance in rat; format: ADME, organism-based; conditions: in vivo
[25] = Oral bioavailability in rat; format: ADME, organism-based; conditions: in vivo
Rattus norvegicus [26] = species: Rattus norvegicus; experiment: Half life in rat; format: ADME, organism-based; conditions: in vivo

Structure (SMILES)	half-life [1] [h]	IC50 (Vero) [µg/mL]	dose excreted [2] [%]	MIC (Enterococcus faecalis) [µg/mL]	AUC(0-inf) [3] [ng·h/mL]	MIC (Bacillus subtilis) [µg/mL]	fraction unbound at 4 h, 10 µM [4]	Vd [5] [L/kg]	MIC (Streptococcus pneumoniae) [µg/mL]	MIC (Bacillus anthracis) [µg/mL]	clearance [6] [mL/min/kg]	MIC (Escherichia coli) [µg/mL]	MIC (Staphylococcus aureus) [µg/mL]	F (Rattus norvegicus [8]) [%]	Cmax [9] [ng/mL]	MIC (Streptococcus pyogenes) [µg/mL]	Activity (Rattus norvegicus [10])	Activity (Rattus norvegicus [11])	Papp A→B at 2 h, 50 µM [12] [×10⁻⁶ cm/s]	Activity (Rattus norvegicus [13])	other results
O=[N+]([O-])c1ccc(C2=NOC(c3ccc(N4CCOCC4)cc3)C2)o1 (configuration not stated)	2.39	2.9 (≈ 8.45 µM)	0	> 200	1630	12.5 (≈ 36.4 µM)	0.036	35	50 (≈ 146 µM)	12.5 (≈ 36.4 µM)	108	> 200	6.25 (≈ 18.2 µM)	100	830	25 (≈ 72.8 µM)	Non-toxic	Non-toxic	17.2	Non-toxic	fraction unbound at 4 h, 10 µM [7]: 0.038
O=[N+]([O-])c1ccc(C2=NOC(c3ccc(N4CCCCC4)cc3)C2)o1 (configuration not stated)	2.79	2.5 (≈ 7.32 µM)	0	> 200	2750	50 (≈ 146 µM)	0.012	10.9	200 (≈ 586 µM)	> 200	62.8	> 200	12.5 (≈ 36.6 µM)	29.4	2280	100 (≈ 293 µM)	Non-toxic	Non-toxic	7.61	Non-toxic	efflux ratio [14]: 1.35; half-life [15]: 0.47 h; solubility [16]: 1.1 µg/mL (≈ 3.22 µM); Papp B→A at 2 h, 50 µM [17]: 10.3 ×10⁻⁶ cm/s; MIC [18]: 6 µg/mL (≈ 17.6 µM); half-life [19]: 0.78 h
CC(=O)NC[C@H]1CN(c2ccc(N3CCOCC3)c(F)c2)C(=O)O1 [LINEZOLID]	–	–	–	–	–	–	–	–	–	–	–	–	–	–	–	–	–	–	–	–	Cmax [20]: 15000 ng/mL; Vd [21]: 0.72 L/kg; dose excreted [22]: 73%
CC1COc2c(N3CCN(C)CC3)c(F)cc3c(=O)c(C(=O)O)cn1c23 (configuration not stated) [OFLOXACIN]	–	–	–	–	–	–	–	–	–	–	–	–	–	–	–	–	–	–	–	–	AUC(0-inf) [23]: 6100 ng·h/mL; CL (Rattus norvegicus [24]): 14.3 mL/min/kg; Cmax [20]: 10900 ng/mL; bioavailability [25]: 78%; Vd [21]: 0.99 L/kg; t1/2 (Rattus norvegicus [26]): 1.5 h; dose excreted [22]: 46%
